Experimental data reported in ChEMBL document CHEMBL4680236, “Design, synthesis and structure-activity relationships of novel 15-membered macrolides: Quinolone/quinoline-containing sidechains tethered to the C-6 position of azithromycin acylides” (Eur J Med Chem, 2020).
Values after ≈ are worked out from the molar mass of the structure shown.

Tests used:
Staphylococcus aureus [1] = test: Ratio of MBC to MIC against MLSB/methicillin/ciprofloxacin-resistant Staphylococcus aureus PU32 harboring ermA gene; format: functional
Staphylococcus aureus [2] = test: Antibacterial activity against MLSB/methicillin/ciprofloxacin-resistant Staphylococcus aureus PU32 harboring ermA gene assessed as reduction in microbial growth relative to ciprofloxacin; format: functional
Haemophilus influenzae [3] = test: Antibacterial activity against azithromycin-susceptible Haemophilus influenzae ATCC 49247 assessed as reduction in microbial growth relative to ciprofloxacin; format: functional
Staphylococcus aureus [4] = test: Bactericidal activity against MLSB/methicillin/ciprofloxacin-resistant Staphylococcus aureus PU32 harboring ermA gene; format: functional
Method in brief: (§1)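 Bacteria were exposed to 1- to 8-fold their MIC of test sample, then transferred to fresh culture medium without antibacterial compound and incubated for the required time. Colonies were then counted. MBC is the lowest concentration giving a reduction in colony number of >3 Log₁₀.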

Enterobacter cloacae = test: Antibacterial activity against Enterobacter cloacae ATCC 43560 assessed as reduction in microbial growth; format: functional
Escherichia coli [5] = test: Antibacterial activity against NDM-1 producing Escherichia coli […] assessed as reduction in microbial growth; format: functional
Klebsiella pneumoniae [6] = test: Antibacterial activity against ESBL producing Klebsiella pneumoniae 16-14 assessed as reduction in microbial growth; format: functional
Haemophilus influenzae [7] = test: Bactericidal activity against azithromycin-susceptible Haemophilus influenzae ATCC 49247; format: functional
Method in brief: (§2)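 Bacteria were exposed to 1- to 8-fold MIC of the sample, then transferred to fresh medium without antibacterial. After further incubation, colonies were counted. MBC was taken as the lowest concentration giving a >3 log10 reduction in colony number.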

Streptococcus pneumoniae [8] = test: Bactericidal activity against MLSB-resistant Streptococcus pneumoniae 07P390 harboring ermB gene assessed as reduction in microbial growth; format: functional; method in brief: as §1
Staphylococcus aureus [9] = test: Antibacterial activity against MLSB/methicillin/ciprofloxacin-resistant Staphylococcus aureus PU32 harboring ermA gene assessed as reduction in microbial growth; format: functional
Pseudomonas aeruginosa = test: Antibacterial activity against Pseudomonas aeruginosa ATCC 27853 assessed as reduction in microbial growth; format: functional
Escherichia coli [10] = test: Antibacterial activity against ESBL negative Escherichia coli 16-7 assessed as reduction in microbial growth; format: functional
Staphylococcus aureus [11] = test: Antibacterial activity against MLSB/methicillin-resistant Staphylococcus aureus 15B196 assessed as reduction in microbial growth; format: functional
Klebsiella aerogenes = test: Antibacterial activity against Enterobacter aerogenes ATCC 13048 assessed as reduction in microbial growth; format: functional
[12] = test system: Staphylococcus epidermidis; test: Antibacterial activity against methicillin-susceptible Staphylococcus epidermidis ATCC 12228 assessed as reduction in microbial growth; format: functional
Escherichia coli [13] = test: Antibacterial activity against ESBL positive Escherichia coli 16-1 assessed as reduction in microbial growth; format: functional
Klebsiella pneumoniae [14] = test: Antibacterial activity against NDM-1 producing Klebsiella pneumoniae ATCC BAA-2146 assessed as reduction in microbial growth; format: functional
Acinetobacter baumannii = test: Antibacterial activity against Acinetobacter baumannii ATCC 19606 assessed as reduction in microbial growth; format: functional; conditions: ATCC 19606 = CIP 70.34 = JCM 6841
Streptococcus pneumoniae [15] = test: Antibacterial activity against MLSB-resistant Streptococcus pneumoniae 07P390 harboring ermB gene assessed as reduction in microbial growth; format: functional
Streptococcus pneumoniae [16] = test: Ratio of MBC to MIC against MLSB-resistant Streptococcus pneumoniae 07P390 harboring ermB; format: functional
Streptococcus pneumoniae [17] = test: Antibacterial activity against Erythromycin-susceptible Streptococcus pneumoniae ATCC 49619 assessed as reduction in microbial growth; format: functional
Haemophilus influenzae [18] = test: Ratio of MBC to MIC against azithromycin-susceptible Haemophilus influenzae ATCC 49247; format: functional
Staphylococcus aureus [19] = test: Bactericidal activity against MLSB/methicillin-resistant Staphylococcus aureus 15B196; format: functional; method in brief: as §1
Haemophilus influenzae [20] = test: Antibacterial activity against azithromycin-susceptible Haemophilus influenzae ATCC 49247 assessed as reduction in microbial growth; format: functional
[21] = test system: Staphylococcus epidermidis; test: Antibacterial activity against methicillin-resistant Staphylococcus epidermidis 16-5 assessed as reduction in microbial growth; format: functional
Streptococcus pneumoniae [22] = test: Bactericidal activity against penicillin-susceptible Streptococcus pneumoniae PU09 harboring mef gene; format: functional; method in brief: as §1
Staphylococcus aureus [23] = test: Antibacterial activity against methicillin-resisitant Staphylococcus aureus 16-30 assessed as reduction in microbial growth; format: functional
Streptococcus pneumoniae [24] = test: Ratio of MBC to MIC against penicillin-susceptible Streptococcus pneumoniae PU09; format: functional
Enterococcus faecium = test: Antibacterial activity against vancomycin-resistant Enterococcus faecium ATCC 700221 assessed as reduction in microbial growth
Shigella = test: Antibacterial activity against Shigella ATCC 12022 assessed as reduction in microbial growth; format: functional
Staphylococcus aureus [25] = test: Antibacterial activity against MLSB/methicillin-resistant Staphylococcus aureus 15B196 assessed as reduction in microbial growth relative to ciprofloxacin; format: functional
Enterococcus faecalis = test: Antibacterial activity against vancomycin-susceptible Enterococcus faecalis ATCC 29212 assessed as reduction in microbial growth; format: functional
Streptococcus pneumoniae [26] = test: Ratio of MBC to MIC against Erythromycin-susceptible Streptococcus pneumoniae ATCC 49619; format: functional
Streptococcus pneumoniae [27] = test: Antibacterial activity against penicillin-susceptible Streptococcus pneumoniae PU09 harboring mef gene assessed as reduction in microbial growth; format: functional
Staphylococcus aureus [28] = test: Antibacterial activity against methicillin-susceptible Staphylococcus aureus ATCC 29213 assessed as reduction in microbial growth; format: functional
Streptococcus pneumoniae [29] = test: Bactericidal activity against Erythromycin-susceptible Streptococcus pneumoniae ATCC 49619; format: functional; method in brief: as §2
Streptococcus pyogenes = test: Antibacterial activity against MLSB-resistant Streptococcus pyogenes 12-206 harboring ermA gene assessed as reduction in microbial growth; format: functional
Escherichia coli [30] = test: Antibacterial activity against Escherichia coli JW5503-1 depletion of toIC efflux gene assessed as reduction in microbial growth; format: functional
Escherichia coli [31] = test: Antibacterial activity against Escherichia coli JW5503-KanS depletion of toIC efflux gene assessed as reduction in microbial growth; format: functional
Staphylococcus aureus [32] = test: Ratio of MBC to MIC against MLSB/methicillin-resistant Staphylococcus aureus 15B196; format: functional
Escherichia coli [33] = test: Antibacterial activity against Escherichia coli BW25113 depletion of toIC efflux gene assessed as reduction in microbial growth; format: functional

| Structure (SMILES) | Ratio (Staphylococcus aureus [1]) | fold change (FC) (Staphylococcus aureus [2]) | fold change (FC) (Haemophilus influenzae [3]) | MBC (Staphylococcus aureus [4]) | MBC (Haemophilus influenzae [7]) | MBC (Streptococcus pneumoniae [8]) | MIC (Staphylococcus aureus [9]) | MIC (Staphylococcus aureus [11]) | MIC (Streptococcus pneumoniae [15]) | Ratio (Streptococcus pneumoniae [16]) | MIC (Streptococcus pneumoniae [17]) | Ratio (Haemophilus influenzae [18]) | MBC (Staphylococcus aureus [19]) | MIC (Haemophilus influenzae [20]) | MBC (Streptococcus pneumoniae [22]) | Ratio (Streptococcus pneumoniae [24]) | fold change (FC) (Staphylococcus aureus [25]) | Ratio (Streptococcus pneumoniae [26]) | MIC (Streptococcus pneumoniae [27]) | MBC (Streptococcus pneumoniae [29]) | further results |
| --- | --- | --- | --- | --- | --- | --- | --- | --- | --- | --- | --- | --- | --- | --- | --- | --- | --- | --- | --- | --- | --- |
| CC[C@H]1OC(=O)[C@H](C)[C@@H](OC(=O)Cc2ccccn2)[C@H](C)[C@@H](O[C@@H]2O[C@H](C)C[C@H](N(C)C)[C@H]2O)[C@](C)(OC(=O)CCNCCC#Cc2cnc3ccccc3c2)C[C@@H](C)CN(C)[C@H](C)[C@@H](O)[C@]1(C)O | >8 | 0.0054 | 172 | > 8 µg/mL | 4 µg/mL (≈ 4.17 µM) | > 4 µg/mL | 1 µg/mL | 128 µg/mL | 0.5 µg/mL | >8 | 0.062 µg/mL | 2 | > 256 µg/mL | 2 µg/mL | 1 µg/mL (≈ 1.04 µM) | 1 | 88 | 2 | 1 µg/mL | 0.125 µg/mL (≈ 0.13 µM) | MIC (Enterobacter cloacae): 32 µg/mL; MIC (Escherichia coli [5]): 8 µg/mL; MIC (Klebsiella pneumoniae [6]): 16 µg/mL; MIC (Pseudomonas aeruginosa): > 64 µg/mL; MIC (Escherichia coli [10]): 8 µg/mL; MIC (Klebsiella aerogenes): 32 µg/mL; MIC [12]: 0.25 µg/mL; MIC (Escherichia coli [13]): 8 µg/mL; MIC (Klebsiella pneumoniae [14]): 32 µg/mL; MIC (Acinetobacter baumannii): > 64 µg/mL; MIC [21]: > 64 µg/mL; MIC (Staphylococcus aureus [23]): > 64 µg/mL; MIC (Enterococcus faecium): > 64 µg/mL; MIC (Shigella): 8 µg/mL; MIC (Enterococcus faecalis): 1 µg/mL; MIC (Staphylococcus aureus [28]): 1 µg/mL |
| O=C(O)c1cn(C2CC2)c2cc(N3CCNCC3)c(F)cc2c1=O [CIPROFLOXACIN] |  |  |  | > 256 µg/mL | 0.008 µg/mL (≈ 0.0241 µM) |  | 256 µg/mL | 0.5 µg/mL | 2 µg/mL |  | 2 µg/mL |  | 0.5 µg/mL (≈ 1.51 µM) |  |  |  |  |  | 2 µg/mL |  | MIC (Streptococcus pyogenes): 0.5 µg/mL; MIC (Escherichia coli [30]): ≤ 0.064 µg/mL; MIC (Escherichia coli [31]): ≤ 0.064 µg/mL |
| CC[C@H]1OC(=O)[C@H](C)[C@@H](OC(=O)Cc2ccccn2)[C@H](C)[C@@H](O[C@@H]2O[C@H](C)C[C@H](N(C)C)[C@H]2O)[C@](C)(OC(=O)CCNCC/C=C/c2cnc3ccccc3c2)C[C@@H](C)CN(C)[C@H](C)[C@@H](O)[C@]1(C)O | 4 |  |  | 8 µg/mL (≈ 8.31 µM) | 16 µg/mL (≈ 16.6 µM) | > 32 µg/mL | 2 µg/mL | 64 µg/mL | 4 µg/mL | >8 | 0.125 µg/mL | 2 | > 256 µg/mL | 8 µg/mL | 1 µg/mL (≈ 1.04 µM) | 1 |  | 1 | 1 µg/mL | 0.125 µg/mL (≈ 0.13 µM) | Ratio (Staphylococcus aureus [32]): >4 |
| CC[C@H]1OC(=O)[C@H](C)[C@@H](O[C@H]2C[C@@](C)(OC)[C@@H](O)[C@H](C)O2)[C@H](C)[C@@H](O[C@@H]2O[C@H](C)C[C@H](N(C)C)[C@H]2O)[C@](C)(O)C[C@@H](C)CN(C)[C@H](C)[C@@H](O)[C@]1(C)O [AZITHROMYCIN] | 1 | 0.22 | 22 | 32 µg/mL (≈ 42.7 µM) | 8 µg/mL (≈ 10.7 µM) | > 257 µg/mL | 32 µg/mL | > 256 µg/mL | 256 µg/mL |  | 0.062 µg/mL | 4 | > 256 µg/mL | 2 µg/mL | 16 µg/mL (≈ 21.4 µM) | 2 | >226 | 4 | 8 µg/mL | 0.25 µg/mL (≈ 0.334 µM) | MIC (Escherichia coli [33]): > 16 µg/mL; MIC (Escherichia coli [30]): 4 µg/mL; MIC (Escherichia coli [31]): 2 µg/mL |
